{
  "source": "ChEMBL document CHEMBL1125784",
  "about": "“Geiparvarin analogues. 2. Synthesis and cytostatic activity of 5-(4-arylbutadienyl)-3(2H)-furanones and of N-substituted 3-(4-oxo-2-furanyl)-2-buten-2-yl carbamates” (J Med Chem, 1991)",
  "type_in_all_cases": "functional, cell-based",
  "key": {"[1]": {"system": "FM3A", "test": "Inhibitory activity against proliferation of murine mammary carcinoma FM3A tumor cell line", "conditions": "Mus musculus", "summary_of_the_method": "(§1)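 Molt/4F or FM3A cells were suspended in growth medium and plated at 5×10^4 cells/well with varying compound concentrations. They proliferated 72 h at 37 °C in a humidified, CO2-controlled atmosphere before Coulter-counter enumeration. IC50 is the concentration giving a 50% drop in viable cell count.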"}, "[2]": {"system": "L1210", "test": "Inhibitory activity against proliferation of murine leukemia L1210 tumor cell line", "conditions": "Mus musculus", "summary_of_the_method": "(§2)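 L1210 cells in growth medium, seeded at 5×10^4 cells/well with a range of test compound concentrations, grown 48 h at 37 °C in humidified CO2-controlled air. Cells were counted in a Coulter counter. IC50 is the concentration reducing viable cell number by 50%.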"}, "[3]": {"system": "MT4", "test": "Inhibitory activity against proliferation of human T-lymphocyte MT-4 tumor cell line", "summary_of_the_method": "(§3)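 MT-4 cells in growth medium, plated at 6.25×10^4 cells/well with serial compound concentrations. Incubation was 72 h at 37 °C, humidified and CO2-controlled, then cells were counted electronically (Coulter). IC50 is the concentration lowering viable cell number by 50%.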"}, "[4]": {"system": "MOLT-4F", "test": "Inhibitory activity against proliferation of human T-lymphoblast Molt/4F tumor cell line", "summary_of_the_method": "as §1"}, "[5]": {"system": "FM3A", "test": "Inhibitory activity against proliferation of murine (FM3A) tumor cell.", "conditions": "Mus musculus", "summary_of_the_method": "as §1"}, "[6]": {"system": "L1210", "test": "Inhibitory activity against proliferation of murine (L1210) tumor cell.", "conditions": "Mus musculus", "summary_of_the_method": "as §2"}, "[7]": {"system": "MT4", "test": "Inhibitory activity against proliferation of human(MT-4) tumor cell.", "summary_of_the_method": "as §3"}, "[8]": {"system": "MOLT-4F", "test": "Inhibitory activity against proliferation of human(Molt/4F) tumor cell.", "summary_of_the_method": "as §1"}},
  "data": [
    {"molecule": "C/C(=C\\COC(=O)NC(C)(C)C)C1=CC(=O)C(C)(C)O1", "values": [
      {"measurement": "IC50", "setting": "[1]", "result": 7.1, "unit": "µg/mL"},
      {"measurement": "IC50", "setting": "[2]", "result": 4.1, "unit": "µg/mL"},
      {"measurement": "IC50", "setting": "[3]", "result": 2.1, "unit": "µg/mL"},
      {"measurement": "IC50", "setting": "[4]", "result": 6.1, "unit": "µg/mL"}
    ]},
    {"molecule": "C=CCNC(=O)OC/C=C(\\C)C1=CC(=O)C(C)(C)O1", "values": [
      {"measurement": "IC50", "setting": "[1]", "result": 7.6, "unit": "µg/mL"},
      {"measurement": "IC50", "setting": "[2]", "result": 6.2, "unit": "µg/mL"},
      {"measurement": "IC50", "setting": "[3]", "result": 2.8, "unit": "µg/mL"},
      {"measurement": "IC50", "setting": "[4]", "result": 7.7, "unit": "µg/mL"}
    ]},
    {"molecule": "C/C(=C\\C=C/C1CCCCC1)C1=CC(=O)C(C)(C)O1", "values": [
      {"measurement": "IC50", "setting": "[1]", "result": 10.8, "unit": "µg/mL"},
      {"measurement": "IC50", "setting": "[2]", "result": 23, "unit": "µg/mL"},
      {"measurement": "IC50", "setting": "[3]", "result": 8.4, "unit": "µg/mL"},
      {"measurement": "IC50", "setting": "[4]", "result": 7.1, "unit": "µg/mL"}
    ]},
    {"molecule": "CCCCNC(=O)OC/C=C(\\C)C1=CC(=O)C(C)(C)O1", "values": [
      {"measurement": "IC50", "setting": "[1]", "result": 7.7, "unit": "µg/mL"},
      {"measurement": "IC50", "setting": "[2]", "result": 2.6, "unit": "µg/mL"},
      {"measurement": "IC50", "setting": "[3]", "result": 1.2, "unit": "µg/mL"},
      {"measurement": "IC50", "setting": "[4]", "result": 5.3, "unit": "µg/mL"}
    ]},
    {"molecule": "C/C(=C\\C=C\\c1ccccc1)C1=CC(=O)C(C)(C)O1", "values": [
      {"measurement": "IC50", "setting": "[1]", "result": 15, "unit": "µg/mL"},
      {"measurement": "IC50", "setting": "[2]", "result": 14, "unit": "µg/mL"},
      {"measurement": "IC50", "setting": "[3]", "result": 6.5, "unit": "µg/mL"},
      {"measurement": "IC50", "setting": "[4]", "result": 14, "unit": "µg/mL"}
    ]},
    {"molecule": "C/C(=C\\COC(=O)NCc1ccccc1)C1=CC(=O)C(C)(C)O1", "values": [
      {"measurement": "IC50", "setting": "[1]", "result": 8.1, "unit": "µg/mL"},
      {"measurement": "IC50", "setting": "[2]", "result": 4.7, "unit": "µg/mL"},
      {"measurement": "IC50", "setting": "[3]", "result": 2, "unit": "µg/mL"},
      {"measurement": "IC50", "setting": "[4]", "result": 6, "unit": "µg/mL"}
    ]},
    {"molecule": "C/C(=C\\COC(=O)NC(C)C)C1=CC(=O)C(C)(C)O1", "values": [
      {"measurement": "IC50", "setting": "[1]", "result": 7.2, "unit": "µg/mL"},
      {"measurement": "IC50", "setting": "[2]", "result": 4.9, "unit": "µg/mL"},
      {"measurement": "IC50", "setting": "[3]", "result": 2.3, "unit": "µg/mL"},
      {"measurement": "IC50", "setting": "[4]", "result": 6.6, "unit": "µg/mL"}
    ]},
    {"molecule": "C/C(=C\\COC(=O)Nc1ccccc1)C1=CC(=O)C(C)(C)O1", "values": [
      {"measurement": "IC50", "setting": "[1]", "result": "> 200", "unit": "µg/mL"},
      {"measurement": "IC50", "setting": "[2]", "result": "> 200", "unit": "µg/mL"},
      {"measurement": "IC50", "setting": "[3]", "result": 103, "unit": "µg/mL"},
      {"measurement": "IC50", "setting": "[4]", "result": "> 200", "unit": "µg/mL"}
    ]},
    {"molecule": "COc1cc2ccc(=O)oc2cc1OC/C=C(\\C)C1=CC(=O)C(C)(C)O1", "values": [
      {"measurement": "IC50", "setting": "[5]", "result": 3.9, "unit": "µg/mL"},
      {"measurement": "IC50", "setting": "[6]", "result": 2, "unit": "µg/mL"},
      {"measurement": "IC50", "setting": "[7]", "result": 0.6, "unit": "µg/mL"},
      {"measurement": "IC50", "setting": "[8]", "result": 2.9, "unit": "µg/mL"}
    ]},
    {"molecule": "COc1ccc(/C=C/C=C(\\C)C2=CC(=O)C(C)(C)O2)cc1", "values": [
      {"measurement": "IC50", "setting": "[1]", "result": 25, "unit": "µg/mL"},
      {"measurement": "IC50", "setting": "[2]", "result": 18, "unit": "µg/mL"},
      {"measurement": "IC50", "setting": "[3]", "result": 5.7, "unit": "µg/mL"},
      {"measurement": "IC50", "setting": "[4]", "result": 10, "unit": "µg/mL"}
    ]},
    {"molecule": "C/C(=C\\C=C\\c1ccc2ccc(=O)oc2c1)C1=CC(=O)C(C)(C)O1", "values": [
      {"measurement": "IC50", "setting": "[5]", "result": "> 100", "unit": "µg/mL"},
      {"measurement": "IC50", "setting": "[6]", "result": 63, "unit": "µg/mL"},
      {"measurement": "IC50", "setting": "[7]", "result": 2.9, "unit": "µg/mL"},
      {"measurement": "IC50", "setting": "[8]", "result": 13, "unit": "µg/mL"}
    ]},
    {"molecule": "C/C(=C\\COC(=O)NC1CCCCC1)C1=CC(=O)C(C)(C)O1", "values": [
      {"measurement": "IC50", "setting": "[1]", "result": 13, "unit": "µg/mL"},
      {"measurement": "IC50", "setting": "[2]", "result": 3.7, "unit": "µg/mL"},
      {"measurement": "IC50", "setting": "[3]", "result": 2.4, "unit": "µg/mL"},
      {"measurement": "IC50", "setting": "[4]", "result": 3.4, "unit": "µg/mL"}
    ]},
    {"molecule": "C/C(=C\\COC(=O)NCCCl)C1=CC(=O)C(C)(C)O1", "values": [
      {"measurement": "IC50", "setting": "[5]", "result": 20.8, "unit": "µg/mL"},
      {"measurement": "IC50", "setting": "[6]", "result": 5.1, "unit": "µg/mL"},
      {"measurement": "IC50", "setting": "[7]", "result": 6.4, "unit": "µg/mL"},
      {"measurement": "IC50", "setting": "[8]", "result": 10.7, "unit": "µg/mL"}
    ]},
    {"molecule": "CCCCCCCCNC(=O)OC/C=C(\\C)C1=CC(=O)C(C)(C)O1", "values": [
      {"measurement": "IC50", "setting": "[5]", "result": 7.1, "unit": "µg/mL"},
      {"measurement": "IC50", "setting": "[6]", "result": 2, "unit": "µg/mL"},
      {"measurement": "IC50", "setting": "[7]", "result": 1.3, "unit": "µg/mL"},
      {"measurement": "IC50", "setting": "[8]", "result": 1.7, "unit": "µg/mL"}
    ]}
  ]
}
